The first assay deals with Candida albicans. In words: Antifungal activity against Candida albicans ATCC 10231 assessed as inhibition of microbial growth by NCCLS protocol based method. In kind it is functional. A digest of the protocol: (§1)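 Broth MIC50 determined following NCCLS guidelines in Sabouraud medium, with fungal suspension in 24-well format. Compound tested at 0.0625, 0.125, 0.5, 1, 2, 4, 8 and 16 μg/mL. Plates cultured statically at 35 °C. MIC50 is the lowest concentration giving 50% growth inhibition. Naftifine and fluconazole served as positive controls.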
For `O=C(NC(Cn1ccnc1)C(=O)NC1CCCC1)c1cccc2ccccc12` (stereo not given), the MIC50 (in general, an inhibitory concentration at the 50% level, which refers to growth in some studies and to a panel of isolates in others) worked out at 0.5 µg/mL.
Same read-out and setting: to `CN(CC(=O)Nc1ccncc1)C(=O)c1ccc2ccccc2c1` belongs 0.25 µg/mL; to `CC(C)C(NC(=O)c1cccc2ccccc12)C(=O)NC(Cn1ccnc1)C(=O)c1ccccc1` (stereo not given), 0.25 µg/mL; to `CN(CC(=O)Nc1cccnc1)C(=O)c1cccc2ccccc12`, 0.25 µg/mL.
Same read-out and setting: for `O=C(CNC(=O)c1cccc2ccccc12)NC(Cn1ccnc1)C(=O)c1ccccc1` (stereo not given) the value was 0.25 µg/mL.
Same read-out and setting: to `O=C(NC(Cn1ccnc1)C(=O)NC1CCCC1)c1ccc2ccccc2c1` (stereo not given) belongs 0.25 µg/mL; to `O=C(NC(Cn1ccnc1)C(=O)NCc1ccccc1)c1cccc2ccccc12` (stereo not given), 0.5 µg/mL; to `O=C(NC(Cn1ccnc1)C(=O)NC1CCCCC1)c1cccc2ccccc12` (stereo not given), 0.5 µg/mL.
Turning to `CN(CC(=O)Nc1cccnc1)C(=O)c1ccc2ccccc2c1`, the MIC50 worked out at 0.125 µg/mL.
With `O=C(CNC(=O)c1ccc2ccccc2c1)NC(Cn1ccnc1)C(=O)c1ccccc1` (stereo not given), the MIC50 came to 0.25 µg/mL.
The same measure, in the same setting: for `O=C(NC(Cn1ccnc1)C(=O)NC1CCCCC1)c1ccc2ccccc2c1` (stereo not given) the value was 0.5 µg/mL; for `Cc1ccc(NC(=O)C(Cn2ccnc2)NC(=O)c2ccc3ccccc3c2)cc1` (stereo not given), 0.125 µg/mL.
Regarding `CN(CC(=O)NCc1cccnc1)C(=O)c1ccc2ccccc2c1`, the MIC50 was determined as 0.5 µg/mL.

For the next assay, the system named is Nakaseomyces glabratus. In words: Antifungal activity against Candida glabrata ATCC 0001 assessed as inhibition of microbial growth by NCCLS protocol based method. It is filed as functional. A digest of the protocol: as §1
For `O=C(NC(Cn1ccnc1)C(=O)NC1CCCC1)c1cccc2ccccc12` (stereo not given), the MIC50 came to 2 µg/mL.
Same read-out and setting: for `CN(CC(=O)Nc1ccncc1)C(=O)c1ccc2ccccc2c1` the value was 0.5 µg/mL; for `CC(C)C(NC(=O)c1cccc2ccccc12)C(=O)NC(Cn1ccnc1)C(=O)c1ccccc1` (stereo not given), 0.5 µg/mL.
The same measure, in the same setting: for `CN(CC(=O)Nc1cccnc1)C(=O)c1cccc2ccccc12` the value was 0.25 µg/mL; for `O=C(CNC(=O)c1cccc2ccccc12)NC(Cn1ccnc1)C(=O)c1ccccc1` (stereo not given), 0.25 µg/mL; for `O=C(NC(Cn1ccnc1)C(=O)NC1CCCC1)c1ccc2ccccc2c1` (stereo not given), 0.25 µg/mL.
The same measure, in the same setting: for `O=C(NC(Cn1ccnc1)C(=O)NCc1ccccc1)c1cccc2ccccc12` (stereo not given) the value was 0.5 µg/mL; for `O=C(NC(Cn1ccnc1)C(=O)NC1CCCCC1)c1cccc2ccccc12` (stereo not given), 0.25 µg/mL.
`CN(CC(=O)Nc1cccnc1)C(=O)c1ccc2ccccc2c1`: the MIC50 came out at 0.25 µg/mL.
Still for that read-out and setting: for `O=C(CNC(=O)c1ccc2ccccc2c1)NC(Cn1ccnc1)C(=O)c1ccccc1` (stereo not given) the value was 1 µg/mL; for `O=C(NC(Cn1ccnc1)C(=O)NC1CCCCC1)c1ccc2ccccc2c1` (stereo not given), 0.25 µg/mL.
On the same count and under the same terms, to `Cc1ccc(NC(=O)C(Cn2ccnc2)NC(=O)c2ccc3ccccc3c2)cc1` (stereo not given) belongs 0.25 µg/mL; to `CN(CC(=O)NCc1cccnc1)C(=O)c1ccc2ccccc2c1`, 0.5 µg/mL.

In the next assay the test system is Pichia kudriavzevii. As to the kind of experiment: Antifungal activity against Candida krusei ATCC 6258 assessed as inhibition of microbial growth by NCCLS protocol based method. In kind it is functional. A digest of the protocol:
as §1
With `O=C(NC(Cn1ccnc1)C(=O)NC1CCCC1)c1cccc2ccccc12` (stereo not given), the MIC50 was 0.5 µg/mL.
The same measure, in the same setting: to `CN(CC(=O)Nc1ccncc1)C(=O)c1ccc2ccccc2c1` belongs 1 µg/mL; to `CC(C)C(NC(=O)c1cccc2ccccc12)C(=O)NC(Cn1ccnc1)C(=O)c1ccccc1` (stereo not given), 1 µg/mL.
Turning to `CN(CC(=O)Nc1cccnc1)C(=O)c1cccc2ccccc12`, the MIC50 is 0.5 µg/mL.
The same measure, in the same setting: to `O=C(CNC(=O)c1cccc2ccccc12)NC(Cn1ccnc1)C(=O)c1ccccc1` (stereo not given) belongs 0.5 µg/mL; to `O=C(NC(Cn1ccnc1)C(=O)NC1CCCC1)c1ccc2ccccc2c1` (stereo not given), 1 µg/mL.
Regarding `O=C(NC(Cn1ccnc1)C(=O)NCc1ccccc1)c1cccc2ccccc12` (stereo not given), the MIC50 was determined as 1 µg/mL.
On the same count and under the same terms, for `O=C(NC(Cn1ccnc1)C(=O)NC1CCCCC1)c1cccc2ccccc12` (stereo not given) the value was 0.5 µg/mL; for `CN(CC(=O)Nc1cccnc1)C(=O)c1ccc2ccccc2c1`, 0.25 µg/mL; for `O=C(CNC(=O)c1ccc2ccccc2c1)NC(Cn1ccnc1)C(=O)c1ccccc1` (stereo not given), 0.5 µg/mL.
The same measure, in the same setting: for `O=C(NC(Cn1ccnc1)C(=O)NC1CCCCC1)c1ccc2ccccc2c1` (stereo not given) the value was 0.5 µg/mL; for `Cc1ccc(NC(=O)C(Cn2ccnc2)NC(=O)c2ccc3ccccc3c2)cc1` (stereo not given), 0.25 µg/mL; for `CN(CC(=O)NCc1cccnc1)C(=O)c1ccc2ccccc2c1`, 0.25 µg/mL.

The subject of a further assay is Candida tropicalis. In words: Antifungal activity against Candida tropicalis ATCC 1369 assessed as inhibition of microbial growth by NCCLS protocol based method. It is filed as functional. A digest of the protocol:
as §1
For the compound `O=C(NC(Cn1ccnc1)C(=O)NC1CCCC1)c1cccc2ccccc12` (stereo not given), the MIC50 turned out to be 0.5 µg/mL.
As to `CN(CC(=O)Nc1ccncc1)C(=O)c1ccc2ccccc2c1`, the MIC50 was determined as 0.25 µg/mL.
The same measure, in the same setting: to `CC(C)C(NC(=O)c1cccc2ccccc12)C(=O)NC(Cn1ccnc1)C(=O)c1ccccc1` (stereo not given) belongs 0.5 µg/mL; to `CN(CC(=O)Nc1cccnc1)C(=O)c1cccc2ccccc12`, 0.25 µg/mL.
For the compound `O=C(CNC(=O)c1cccc2ccccc12)NC(Cn1ccnc1)C(=O)c1ccccc1` (stereo not given), the MIC50 is 0.125 µg/mL.
On to `O=C(NC(Cn1ccnc1)C(=O)NC1CCCC1)c1ccc2ccccc2c1` (stereo not given), for which the MIC50 is 0.5 µg/mL.
Turning to `O=C(NC(Cn1ccnc1)C(=O)NCc1ccccc1)c1cccc2ccccc12` (stereo not given), the MIC50 came to 0.25 µg/mL.
On the same count and under the same terms, to `O=C(NC(Cn1ccnc1)C(=O)NC1CCCCC1)c1cccc2ccccc12` (stereo not given) belongs 1 µg/mL.
Still for that read-out and setting: for `CN(CC(=O)Nc1cccnc1)C(=O)c1ccc2ccccc2c1` the value was 0.125 µg/mL; for `O=C(CNC(=O)c1ccc2ccccc2c1)NC(Cn1ccnc1)C(=O)c1ccccc1` (stereo not given), 0.25 µg/mL.
Regarding `O=C(NC(Cn1ccnc1)C(=O)NC1CCCCC1)c1ccc2ccccc2c1` (stereo not given), the MIC50 is 0.5 µg/mL.
The same measure, in the same setting: for `Cc1ccc(NC(=O)C(Cn2ccnc2)NC(=O)c2ccc3ccccc3c2)cc1` (stereo not given) the value was 0.25 µg/mL; for `CN(CC(=O)NCc1cccnc1)C(=O)c1ccc2ccccc2c1`, 0.25 µg/mL.

The test system of another assay is Aspergillus fumigatus. In words: Antifungal activity against Aspergillus fumigatus KM8001 assessed as inhibition of microbial growth by NCCLS protocol based method. It is filed as functional. A digest of the protocol: as §1
Regarding `O=C(NC(Cn1ccnc1)C(=O)NC1CCCC1)c1cccc2ccccc12` (stereo not given), the MIC50 is more than 16 µg/mL.
Consider `CN(CC(=O)Nc1ccncc1)C(=O)c1ccc2ccccc2c1`, for which the MIC50 was found to be 8 µg/mL.
The same measure, in the same setting: to `CC(C)C(NC(=O)c1cccc2ccccc12)C(=O)NC(Cn1ccnc1)C(=O)c1ccccc1` (stereo not given) belongs more than 16 µg/mL; to `CN(CC(=O)Nc1cccnc1)C(=O)c1cccc2ccccc12`, more than 16 µg/mL; to `O=C(CNC(=O)c1cccc2ccccc12)NC(Cn1ccnc1)C(=O)c1ccccc1` (stereo not given), 8 µg/mL.
For the compound `O=C(NC(Cn1ccnc1)C(=O)NC1CCCC1)c1ccc2ccccc2c1` (stereo not given), the MIC50 came to 8 µg/mL.
Turning to `O=C(NC(Cn1ccnc1)C(=O)NCc1ccccc1)c1cccc2ccccc12` (stereo not given), the MIC50 amounted to 8 µg/mL.
In the case of `O=C(NC(Cn1ccnc1)C(=O)NC1CCCCC1)c1cccc2ccccc12` (stereo not given), the MIC50 is more than 16 µg/mL.
In the case of `CN(CC(=O)Nc1cccnc1)C(=O)c1ccc2ccccc2c1`, the MIC50 came to 4 µg/mL.
Same read-out and setting: to `O=C(CNC(=O)c1ccc2ccccc2c1)NC(Cn1ccnc1)C(=O)c1ccccc1` (stereo not given) belongs more than 16 µg/mL; to `O=C(NC(Cn1ccnc1)C(=O)NC1CCCCC1)c1ccc2ccccc2c1` (stereo not given), more than 16 µg/mL.
On the same count and under the same terms, for `Cc1ccc(NC(=O)C(Cn2ccnc2)NC(=O)c2ccc3ccccc3c2)cc1` (stereo not given) the value was 8 µg/mL; for `CN(CC(=O)NCc1cccnc1)C(=O)c1ccc2ccccc2c1`, more than 16 µg/mL.

The next assay has as its system Candida albicans. As to the kind of experiment: Antifungal activity against fluconazole-resistant Candida albicans 17# assessed as inhibition of microbial growth by NCCLS protocol based method. In kind it is functional.
Turning to `CN(CC(=O)Nc1cccnc1)C(=O)c1ccc2ccccc2c1`, the MIC50 came to 8 µg/mL.

The test system of the next assay is Candida albicans. In words: Antifungal activity against fluconazole-resistant Candida albicans CaR assessed as inhibition of microbial growth by NCCLS protocol based method. In kind it is functional.
As to `CN(CC(=O)Nc1cccnc1)C(=O)c1ccc2ccccc2c1`, the MIC50 turned out to be 4 µg/mL.

For a further assay, the system named is Candida albicans. In words: Antifungal activity against fluconazole-resistant Candida albicans 632 assessed as inhibition of microbial growth by NCCLS protocol based method. In kind it is functional.
As for `CN(CC(=O)Nc1cccnc1)C(=O)c1ccc2ccccc2c1`, the MIC50 is more than 16 µg/mL.

In a further assay the test system is Candida albicans. As to the kind of experiment: Antifungal activity against fluconazole-resistant Candida albicans 901 assessed as inhibition of microbial growth by NCCLS protocol based method. It is filed as functional.
`CN(CC(=O)Nc1cccnc1)C(=O)c1ccc2ccccc2c1`: the MIC50 was more than 16 µg/mL.

A further assay has as its system Candida albicans. As to the kind of experiment: Antifungal activity against fluconazole-resistant Candida albicans 904 assessed as inhibition of microbial growth by NCCLS protocol based method. It is filed as functional.
As for `CN(CC(=O)Nc1cccnc1)C(=O)c1ccc2ccccc2c1`, the MIC50 is more than 16 µg/mL.

These data come from ChEMBL document CHEMBL4732095, “Novel naphthylamide derivatives as dual-target antifungal inhibitors: Design, synthesis and biological evaluation” (Eur J Med Chem, 2021).
